Key:
Assay type in all cases: functional
[1] = tested on: NCI-H23; experiment: Antitumor activity against human NCI-H23 cells after 48 hrs by SRB assay; conditions: NCI-H23, 48 h
Outline: (§1)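 Cells grown in RPMI 1640 with 5% FBS and 2 mM L-glutamine and seeded at 5000–40,000 cells/well according to doubling time. They were preincubated 24 h at 37 °C, 5% CO2, then exposed to DMSO-solubilized compound for 48 h. Adherent cells were fixed with cold TCA (10% final), suspension cells with 16% final. Stained with 0.4% SRB; absorbance at 515 nm. Percent growth calculated against time-zero and control plates.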

[2] = tested on: T47D; experiment: Antitumor activity against human T47D cells after 48 hrs by SRB assay
Outline: (§2)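 NCI-60 protocol. Cells were grown in RPMI 1640 with 5% FBS and 2 mM L-glutamine, plated at 5000–40,000 cells/well, and preincubated 24 h at 37 °C, 5% CO2. Time-zero plates were TCA-fixed. Compounds were in DMSO and incubated 48 h. Fixation used cold TCA (final 16% for suspension SR; final 10% for adherent lines 2-7). Plates were stained with 0.4% SRB in 1% acetic acid, solubilized in 10 mM Tris base, and read at 515 nm. Percent growth was calculated from Tz, C and Ti.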

[3] = tested on: NCI-H322M; experiment: Antitumor activity against human NCI-H322M cells after 48 hrs by SRB assay; outline: as §1
[4] = tested on: Malme-3M; experiment: Antitumor activity against human MALME-3M cells after 48 hrs by SRB assay; outline: as §1
[5] = tested on: RPMI-8226; experiment: Antitumor activity against human RPMI8226 cells after 48 hrs by SRB assay; conditions: RPMI-8226, 48 h; outline: as §1
[6] = tested on: NCI-H460; experiment: Antitumor activity against human NCI-H460 cells after 48 hrs by SRB assay; conditions: NCI-H460, 48 h; outline: as §1
[7] = tested on: A498; experiment: Antitumor activity against human A498 cells after 48 hrs by SRB assay; conditions: A498, 48 h; outline: as §1
[8] = tested on: 786-0; experiment: Antitumor activity against human 786-0 cells after 48 hrs by SRB assay; conditions: 786-0, 48 h; outline: as §1
[9] = tested on: UACC-62; experiment: Antitumor activity against human UACC62 cells after 48 hrs by SRB assay; conditions: UACC-62, 48 h; outline: as §2
[10] = tested on: HOP-62; experiment: Antitumor activity against human HOP62 cells after 48 hrs by SRB assay; conditions: HOP-62, 48 h; outline: as §1
[11] = tested on: MOLT-4; experiment: Antitumor activity against human MOLT4 cells after 48 hrs by SRB assay; conditions: MOLT-4, 48 h; outline: as §1
[12] = tested on: SF-539; experiment: Antitumor activity against human SF539 cells after 48 hrs by SRB assay; conditions: SF-539, 48 h; outline: as §1
[13] = tested on: OVCAR-8; experiment: Antitumor activity against human OVCAR8 cells after 48 hrs by SRB assay; conditions: OVCAR-8, 48 h; outline: as §1
[14] = tested on: MDA-MB-435; experiment: Antitumor activity against human MDA-MB-435 cells after 48 hrs by SRB assay; conditions: MDA-MB-435, 48 h; outline: as §1
[15] = tested on: COLO 205; experiment: Antitumor activity against human COLO205 cells after 48 hrs by SRB assay; conditions: COLO 205, 48 h; outline: as §1
[16] = tested on: SNB-19; experiment: Antitumor activity against human SNB19 cells after 48 hrs by SRB assay; conditions: SNB-19, 48 h; outline: as §1
[17] = tested on: OVCAR-3; experiment: Antitumor activity against human OVCAR3 cells after 48 hrs by SRB assay; conditions: OVCAR-3, 48 h; outline: as §1
[18] = tested on: HOP-92; experiment: Antitumor activity against human HOP92 cells after 48 hrs by SRB assay; conditions: HOP-92, 48 h; outline: as §1
[19] = tested on: A549; experiment: Antitumor activity against human A549 cells after 48 hrs by SRB assay; conditions: A549, 48 h; outline: as §1
[20] = tested on: KM12; experiment: Antitumor activity against human KM12 cells after 48 hrs by SRB assay; conditions: KM12, 48 h; outline: as §1
[21] = tested on: SF-268; experiment: Antitumor activity against human SF268 cells after 48 hrs by SRB assay; conditions: SF-268, 48 h; outline: as §1
[22] = tested on: DU-145; experiment: Antitumor activity against human DU145 cells after 48 hrs by SRB assay; conditions: DU-145, 48 h; outline: as §1
[23] = tested on: CCRF-CEM; experiment: Antitumor activity against human CCRF-CEM cells after 48 hrs by SRB assay; outline: as §1
[24] = tested on: RXF 393; experiment: Antitumor activity against human RXF393 cells after 48 hrs by SRB assay; conditions: RXF 393, 48 h; outline: as §1
[25] = tested on: MDA-MB-231; experiment: Antitumor activity against human MDA-MB-231 cells after 48 hrs by SRB assay; conditions: MDA-MB-231, 48 h; outline: as §1
[26] = tested on: HCC 2998; experiment: Antitumor activity against human HCC2998 cells after 48 hrs by SRB assay; conditions: HCC 2998, 48 h; outline: as §1
[27] = tested on: NCI-H522; experiment: Antitumor activity against human NCI-H522 cells after 48 hrs by SRB assay; conditions: NCI-H522, 48 h; outline: as §1
[28] = tested on: SF-295; experiment: Antitumor activity against human SF295 cells after 48 hrs by SRB assay; conditions: SF-295, 48 h; outline: as §1
[29] = tested on: LOX IMVI; experiment: Antitumor activity against human LOXIMVI cells after 48 hrs by SRB assay; outline: as §1
[30] = read-out: LC50 (the source's name)

Clc1ccc(-c2nc3sc(C4CC4)nn3c2Br)cc1
GI50 [1]: 5.1 µM | TGI [1]: > 100 µM | CC50 [1, 30]: > 100 µM | GI50 [2]: 4.49 µM | TGI [2]: 73.5 µM | CC50 [2, 30]: > 100 µM | GI50 [3]: 43.4 µM | TGI [3]: > 100 µM | CC50 [3, 30]: > 100 µM | GI50 [4]: 8.79 µM | TGI [4]: > 100 µM | CC50 [4, 30]: > 100 µM | GI50 [5]: 3.22 µM | TGI [5]: > 100 µM | CC50 [5, 30]: > 100 µM | GI50 [6]: 5.25 µM | TGI [6]: > 100 µM | CC50 [6, 30]: > 100 µM | GI50 [7]: 30.8 µM | TGI [7]: > 100 µM | CC50 [7, 30]: > 100 µM | GI50 [8]: 13.6 µM | TGI [8]: > 100 µM | CC50 [8, 30]: > 100 µM | GI50 [9]: 4.36 µM | TGI [9]: > 100 µM | CC50 [9, 30]: > 100 µM | GI50 [10]: 38.1 µM | TGI [10]: > 100 µM | CC50 [10, 30]: > 100 µM | GI50 [11]: 2.97 µM | TGI [11]: > 100 µM | CC50 [11, 30]: > 100 µM | GI50 [12]: 6.78 µM | TGI [12]: > 100 µM | CC50 [12, 30]: > 100 µM | GI50 [13]: 5.76 µM | TGI [13]: > 100 µM | CC50 [13, 30]: > 100 µM | GI50 [14]: 6.08 µM | TGI [14]: > 100 µM | CC50 [14, 30]: > 100 µM | GI50 [15]: 7.23 µM | TGI [15]: > 100 µM | CC50 [15, 30]: > 100 µM | GI50 [16]: 15.6 µM | TGI [16]: > 100 µM | CC50 [16, 30]: > 100 µM | GI50 [17]: 4.63 µM | TGI [17]: > 100 µM | CC50 [17, 30]: > 100 µM | GI50 [18]: 5.59 µM | TGI [18]: 37.9 µM | CC50 [18, 30]: > 100 µM | GI50 [19]: 7.42 µM | TGI [19]: > 100 µM | CC50 [19, 30]: > 100 µM | GI50 [20]: 3.77 µM | TGI [20]: > 100 µM | CC50 [20, 30]: > 100 µM | GI50 [21]: 19.3 µM | TGI [21]: > 100 µM | CC50 [21, 30]: > 100 µM | GI50 [22]: 19.2 µM | TGI [22]: > 100 µM | CC50 [22, 30]: > 100 µM | GI50 [23]: 3.66 µM | TGI [23]: > 100 µM | CC50 [23, 30]: > 100 µM | GI50 [24]: 2.93 µM | TGI [24]: 14.8 µM | CC50 [24, 30]: > 100 µM | GI50 [25]: 6.59 µM | TGI [25]: > 100 µM | CC50 [25, 30]: > 100 µM | GI50 [26]: 8.19 µM | TGI [26]: > 100 µM | CC50 [26, 30]: > 100 µM | GI50 [27]: 5.31 µM | TGI [27]: 55.4 µM | CC50 [27, 30]: > 100 µM | GI50 [28]: 5.04 µM | TGI [28]: > 100 µM | CC50 [28, 30]: > 100 µM | GI50 [29]: 9.2 µM | TGI [29]: > 100 µM | CC50 [29, 30]: > 100 µM

Reference: ChEMBL document CHEMBL1821594, “Synthesis and anticancer evaluation of novel 2-cyclopropylimidazo[2,1-b][1,3,4]-thiadiazole derivatives” (2011)
